Calls of active or inactive are those of the source. The calls are words filed in the database; no cut-off is given here.
How the values were obtained:
[1] = target: T1, Neuronal acetylcholine receptor subunit alpha-7 (Homo sapiens, UniProt P36544); experiment: Agonist activity at alpha7-5HT3 chimera expressed in human SH-EP1 cells by FLIPR assay; assay type: functional, cell-based
Target sequence in this assay (P36544 23-502 limits assumed): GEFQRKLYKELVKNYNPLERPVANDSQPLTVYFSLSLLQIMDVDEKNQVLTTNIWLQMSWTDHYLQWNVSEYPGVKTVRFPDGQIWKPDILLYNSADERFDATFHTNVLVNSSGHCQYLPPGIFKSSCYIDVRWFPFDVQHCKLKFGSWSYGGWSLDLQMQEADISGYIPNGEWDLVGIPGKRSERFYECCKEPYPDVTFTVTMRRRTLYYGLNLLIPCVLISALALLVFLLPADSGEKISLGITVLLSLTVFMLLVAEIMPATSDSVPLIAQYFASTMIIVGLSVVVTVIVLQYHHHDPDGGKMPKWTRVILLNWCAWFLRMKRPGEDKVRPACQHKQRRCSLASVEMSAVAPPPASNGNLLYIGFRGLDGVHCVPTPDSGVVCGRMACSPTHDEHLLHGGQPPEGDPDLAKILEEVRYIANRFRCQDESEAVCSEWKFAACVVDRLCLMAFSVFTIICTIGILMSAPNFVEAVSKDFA

[2] = target: Neuronal acetylcholine receptor subunit alpha-7 (Rattus norvegicus, UniProt Q05941); experiment: Displacement of [3H]MLA from alpha-7 nACh receptor in rat brain; assay type: tissue-based
Summary of the method: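 Rat brain homogenate binding with [3H]MLA; individual Ki values, mean ± SEM reported when more than 3 measurements.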

[3] = Metabolic stability in rat liver microsomes assessed as hepatic extraction ratio after 30 mins; assay type: ADME, Microsome
Summary of the method: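 Rat liver microsome incubation; stability reported as fraction of compound remaining after 30 min relative to t0 concentration.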

Rattus norvegicus [4] = experiment: Reversal of amphetamine-induced auditory gating deficit in sc dosed rat auditory sensory gating model; assay type: functional
Summary of the method: (§1)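 Rats given amphetamine 1 mg/kg iv to disrupt gating, then test drug sc (0.01–1.0 mg/kg, n = 6-9). Gating is the conditioning/test EEG field potential ratio from paired tones at 0.5 Hz, monitored 30 min, expressed as % reversal. Brain and plasma levels taken about 37 min post-dose.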

Rattus norvegicus [5] = experiment: Reversal of amphetamine-induced auditory gating deficit in rat at 1 mg/kg, sc twice daily for 6 days; assay type: functional, organism-based; set-up: dose 1 mg/kg
Summary of the method: (§2)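 Rats dosed sc twice daily for 6 days with drug 1 mg/kg or 0.9% saline vehicle (n = 8). On day 7, amphetamine-induced gating deficit challenged with acute drug 1 mg/kg sc; brain and plasma exposures measured.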

Brain [6] = experiment: Drug level in rat brain at 1 mg/kg, sc; assay type: ADME, organism-based; set-up: dose 1 mg/kg, route subcutaneous; details: in vivo, read-out: Drug uptake; summary of the method: as §1
[7] = Ratio of drug level in brain to plasma in mouse at 10 mg/kg after 5 mins; assay type: ADME, organism-based; set-up: dose 10 mg/kg
Summary of the method: (§3)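 Mouse brain uptake: brain and plasma concentrations after a 10 mg/kg dose, ratio taken at 5 and 60 min.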

[8] = Cmax in dog ECG model; assay type: ADME, organism-based, Canis lupus familiaris; details: in vivo
Summary of the method: (§4)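 Acute dog ECG cardiovascular safety study; no-observable-adverse-effect dose set, with Cmax measured at that dose.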

[9] = target: T2, 5-hydroxytryptamine receptor 3A (Rattus norvegicus, UniProt P35563); experiment: Binding affinity to rat 5HT3 receptor
T2 sequence (P35563 whole entry): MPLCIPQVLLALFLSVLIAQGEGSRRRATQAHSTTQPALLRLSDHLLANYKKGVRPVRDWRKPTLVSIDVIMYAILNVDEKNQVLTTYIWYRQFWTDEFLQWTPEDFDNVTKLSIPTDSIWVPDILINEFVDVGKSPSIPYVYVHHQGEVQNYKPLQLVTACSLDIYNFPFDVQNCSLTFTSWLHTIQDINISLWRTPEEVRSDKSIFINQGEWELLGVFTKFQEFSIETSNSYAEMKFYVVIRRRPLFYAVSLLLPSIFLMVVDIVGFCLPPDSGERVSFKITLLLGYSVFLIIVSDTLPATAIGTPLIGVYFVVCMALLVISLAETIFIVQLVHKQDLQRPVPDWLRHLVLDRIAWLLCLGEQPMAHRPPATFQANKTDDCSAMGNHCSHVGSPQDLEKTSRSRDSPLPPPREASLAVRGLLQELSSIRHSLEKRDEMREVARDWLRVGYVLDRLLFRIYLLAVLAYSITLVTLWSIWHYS

[10] = Metabolic stability in human liver microsomes assessed as half life; assay type: ADME, Microsome
[11] = Ratio of drug level in brain to plasma in mouse at 10 mg/kg after 60 min; assay type: ADME, organism-based; set-up: dose 10 mg/kg; summary of the method: as §3
[12] = target: T1, Neuronal acetylcholine receptor subunit alpha-7; experiment: Displacement of [3H]MLA from alpha-7 nACh receptor in human IMR32 cells; assay type: cell-based, IMR-32
Target sequence in this assay (P36544 whole entry): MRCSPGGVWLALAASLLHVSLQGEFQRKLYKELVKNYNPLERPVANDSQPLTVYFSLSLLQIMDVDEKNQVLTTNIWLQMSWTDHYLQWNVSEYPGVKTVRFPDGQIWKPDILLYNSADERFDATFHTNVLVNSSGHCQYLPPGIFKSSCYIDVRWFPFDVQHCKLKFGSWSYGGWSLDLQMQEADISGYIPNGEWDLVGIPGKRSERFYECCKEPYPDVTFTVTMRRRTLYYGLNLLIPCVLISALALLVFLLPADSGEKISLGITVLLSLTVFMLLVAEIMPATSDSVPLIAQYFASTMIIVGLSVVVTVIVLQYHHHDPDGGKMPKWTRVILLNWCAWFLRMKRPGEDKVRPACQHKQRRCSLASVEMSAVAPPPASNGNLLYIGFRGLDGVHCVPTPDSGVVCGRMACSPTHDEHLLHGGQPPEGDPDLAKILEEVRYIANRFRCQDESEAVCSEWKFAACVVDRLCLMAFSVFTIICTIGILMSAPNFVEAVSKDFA

Rattus norvegicus [13] = experiment: Volume of distribution at steady state in Sprague-Dawley rat at 5 mg/kg, po; assay type: ADME, organism-based; set-up: dose 5 mg/kg, route oral; details: in vivo
Summary of the method: (§5)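 Sprague-Dawley rats given a single 5.0 mg/kg oral dose; pharmacokinetic parameters derived from plasma.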

[14] = target: Muscarinic acetylcholine receptor M3 (Homo sapiens) (UniProt P20309); experiment: Displacement of [3H]DAMP from human muscarinic M3 receptor expressed in CHO cells at 10 uM; assay type: cell-based
Summary of the method: (§6)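 Human muscarinic receptors in transfected CHO cells; radioligands [3H]pirenzepine (M1), [3H]AF-DX 384 (M2), [3H]DAMP (M3); percent block at 10 µM.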

Plasma [15] = experiment: Drug level in rat plasma at 0.01 mg/kg, sc; assay type: ADME, organism-based; set-up: dose 0.01 mg/kg, route subcutaneous; details: in vivo; summary of the method: as §1
[16] = Drug level in rat plasma at 1 mg/kg, sc twice daily for 6 days; assay type: ADME, organism-based; set-up: dose 1 mg/kg, route subcutaneous; summary of the method: as §2
hERG (KCNH2) = hERG (KCNH2) (Homo sapiens, UniProt Q12809); experiment: Inhibition of human ERG expressed in HEK293 cells at 20 uM; assay type: cell-based; details: HEK293 cells that express hERG
Summary of the method: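 Patch-clamp on hERG current (IKr) in HEK cells; percent inhibition at 20 µM; aqueous solubility checked by HPLC in pH 7 buffer.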

Plasma [17] = experiment: Drug level in rat plasma at 0.1 mg/kg, sc; assay type: ADME, organism-based; set-up: dose 0.1 mg/kg, route subcutaneous; details: in vivo; summary of the method: as §1
[18] = target: Neuronal acetylcholine receptor; alpha4/beta2 (Rattus norvegicus) (UniProt P09483+P12390); experiment: Displacement of [3H][…] from alpha-4-beta-2 nACh receptor in rat brain at 1 uM; assay type: tissue-based
Summary of the method: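 Rat brain homogenate binding using [3H][…]; percent block at 1 µM.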

[19] = target: T3, Muscarinic acetylcholine receptor M1 (Homo sapiens) (UniProt P11229); experiment: Displacement of [3H]pirenzepine from human muscarinic M1 receptor expressed in CHO cells at 10 uM; assay type: cell-based; summary of the method: as §6
T3 sequence (whole entry): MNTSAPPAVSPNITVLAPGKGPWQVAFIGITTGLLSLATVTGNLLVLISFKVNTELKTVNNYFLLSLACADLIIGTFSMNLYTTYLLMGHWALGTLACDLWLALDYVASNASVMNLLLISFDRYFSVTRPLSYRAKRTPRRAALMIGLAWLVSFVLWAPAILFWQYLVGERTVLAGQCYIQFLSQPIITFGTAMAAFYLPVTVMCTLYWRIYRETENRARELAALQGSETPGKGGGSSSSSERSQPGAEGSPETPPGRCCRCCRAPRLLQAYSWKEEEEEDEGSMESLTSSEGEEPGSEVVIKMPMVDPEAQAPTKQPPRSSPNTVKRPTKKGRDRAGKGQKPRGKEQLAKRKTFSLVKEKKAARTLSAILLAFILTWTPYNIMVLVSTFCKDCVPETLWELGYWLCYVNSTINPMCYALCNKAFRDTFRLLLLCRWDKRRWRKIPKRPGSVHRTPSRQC

Brain [20] = experiment: Drug level in rat brain at 0.1 mg/kg, sc; assay type: ADME, organism-based; set-up: dose 0.1 mg/kg, route subcutaneous; details: in vivo; summary of the method: as §1
Plasma [21] = experiment: Drug level in rat plasma at 1 mg/kg, sc; assay type: ADME, organism-based; set-up: dose 1 mg/kg, route subcutaneous; details: in vivo; summary of the method: as §1
[22] = Drug level in rat plasma at 0.24 mg/kg, iv after 30 mins; assay type: ADME, organism-based; set-up: dose 0.24 mg/kg, route intravenous
[23] = Oral bioavailability in Sprague-Dawley rat at 5 mg/kg; assay type: ADME, organism-based; details: in vivo; summary of the method: as §5
[24] = target: T4, Muscarinic acetylcholine receptor M2 (Homo sapiens) (UniProt P08172); experiment: Displacement of [3H]AF-DX384 from human muscarinic M2 receptor expressed in CHO cells at 10 uM; assay type: cell-based; summary of the method: as §6
T4 sequence (whole entry): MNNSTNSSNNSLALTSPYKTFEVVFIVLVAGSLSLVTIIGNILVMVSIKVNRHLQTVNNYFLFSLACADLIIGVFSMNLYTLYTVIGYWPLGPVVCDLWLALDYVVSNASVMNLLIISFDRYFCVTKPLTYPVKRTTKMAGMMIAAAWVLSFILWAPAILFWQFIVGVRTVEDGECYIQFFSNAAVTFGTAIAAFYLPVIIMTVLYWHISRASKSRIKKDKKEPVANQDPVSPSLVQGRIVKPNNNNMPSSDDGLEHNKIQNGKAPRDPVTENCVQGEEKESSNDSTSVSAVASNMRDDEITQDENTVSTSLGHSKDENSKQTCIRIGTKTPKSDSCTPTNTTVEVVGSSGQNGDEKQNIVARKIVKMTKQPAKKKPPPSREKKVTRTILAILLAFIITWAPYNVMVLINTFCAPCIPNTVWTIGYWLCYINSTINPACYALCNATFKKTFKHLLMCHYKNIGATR

[25] = Drug level in rat brain at 1 mg/kg, sc twice daily for 6 days; assay type: ADME, organism-based; set-up: dose 1 mg/kg, route subcutaneous; details: read-out: Drug uptake; summary of the method: as §2
[26] = Apparent permeability from apical to basolateral side in dog MDCK cells; assay type: ADME, cell-based, Canis lupus familiaris
Summary of the method: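 MDCK monolayer permeability measured apical to basolateral, expressed as Papp (x10^-6 cm/s).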

[27] = Toxicity in dog ECG model assessed as drug level causing no observable adverse effects; assay type: organism-based, Canis lupus familiaris; details: in vivo, read-out: Activity; summary of the method: as §4
[28] = Half life in Sprague-Dawley rat at 5 mg/kg, po; assay type: ADME, organism-based; set-up: dose 5 mg/kg, route oral; details: in vivo; summary of the method: as §5
Brain [29] = experiment: Drug level in rat brain at 0.01 mg/kg, sc; assay type: ADME, organism-based; set-up: dose 0.01 mg/kg, route subcutaneous; details: in vivo, read-out: Drug uptake; summary of the method: as §1
[30] = Clearance in Sprague-Dawley rat at 5 mg/kg, po; assay type: ADME, organism-based; set-up: dose 5 mg/kg, route oral; details: in vivo; summary of the method: as §5
Plasma [31] = experiment: Fraction unbound in human plasma at 0.100 ug/mL; assay type: ADME, cell-free
Summary of the method: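 Human plasma protein binding as fraction unbound, measured at drug concentration 0.100 µg/mL.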

Rattus norvegicus [32] = experiment: Reversal of amphetamine-induced auditory gating deficit in iv dosed rat auditory sensory gating model; details: read-out: MED

Chain of Neuronal acetylcholine receptor subunit alpha-7 (Rattus norvegicus, UniProt Q05941) (Q05941 whole entry): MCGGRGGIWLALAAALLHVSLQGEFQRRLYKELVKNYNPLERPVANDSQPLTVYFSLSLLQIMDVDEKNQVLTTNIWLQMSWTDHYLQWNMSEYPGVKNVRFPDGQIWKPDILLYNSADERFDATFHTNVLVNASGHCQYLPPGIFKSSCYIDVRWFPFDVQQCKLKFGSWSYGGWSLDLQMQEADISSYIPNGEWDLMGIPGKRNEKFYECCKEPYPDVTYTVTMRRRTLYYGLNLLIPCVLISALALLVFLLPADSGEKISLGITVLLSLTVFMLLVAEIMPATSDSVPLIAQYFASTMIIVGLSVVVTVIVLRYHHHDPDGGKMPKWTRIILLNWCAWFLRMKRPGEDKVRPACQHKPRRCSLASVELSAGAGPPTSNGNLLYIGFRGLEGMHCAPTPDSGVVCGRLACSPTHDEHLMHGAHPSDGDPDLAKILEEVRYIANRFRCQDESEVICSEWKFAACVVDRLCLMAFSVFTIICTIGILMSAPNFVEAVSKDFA
Chain of Muscarinic acetylcholine receptor M3 (Homo sapiens) (P20309 whole entry, looked up): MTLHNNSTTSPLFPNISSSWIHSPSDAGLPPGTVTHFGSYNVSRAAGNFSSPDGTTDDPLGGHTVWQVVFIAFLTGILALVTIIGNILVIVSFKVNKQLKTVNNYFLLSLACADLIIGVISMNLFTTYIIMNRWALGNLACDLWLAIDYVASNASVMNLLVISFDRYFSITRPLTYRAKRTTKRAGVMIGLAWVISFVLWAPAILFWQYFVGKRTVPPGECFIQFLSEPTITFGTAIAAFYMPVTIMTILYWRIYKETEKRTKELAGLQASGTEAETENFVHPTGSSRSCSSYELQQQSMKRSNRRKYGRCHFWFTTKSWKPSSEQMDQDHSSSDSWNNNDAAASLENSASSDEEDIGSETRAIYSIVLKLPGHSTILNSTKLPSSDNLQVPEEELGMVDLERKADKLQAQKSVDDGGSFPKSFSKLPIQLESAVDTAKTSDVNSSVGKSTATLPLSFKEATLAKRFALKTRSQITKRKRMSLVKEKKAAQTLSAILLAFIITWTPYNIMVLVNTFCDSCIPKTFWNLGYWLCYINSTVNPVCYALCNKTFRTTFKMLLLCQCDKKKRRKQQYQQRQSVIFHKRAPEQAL
Chain of hERG (KCNH2) (Q12809 whole entry): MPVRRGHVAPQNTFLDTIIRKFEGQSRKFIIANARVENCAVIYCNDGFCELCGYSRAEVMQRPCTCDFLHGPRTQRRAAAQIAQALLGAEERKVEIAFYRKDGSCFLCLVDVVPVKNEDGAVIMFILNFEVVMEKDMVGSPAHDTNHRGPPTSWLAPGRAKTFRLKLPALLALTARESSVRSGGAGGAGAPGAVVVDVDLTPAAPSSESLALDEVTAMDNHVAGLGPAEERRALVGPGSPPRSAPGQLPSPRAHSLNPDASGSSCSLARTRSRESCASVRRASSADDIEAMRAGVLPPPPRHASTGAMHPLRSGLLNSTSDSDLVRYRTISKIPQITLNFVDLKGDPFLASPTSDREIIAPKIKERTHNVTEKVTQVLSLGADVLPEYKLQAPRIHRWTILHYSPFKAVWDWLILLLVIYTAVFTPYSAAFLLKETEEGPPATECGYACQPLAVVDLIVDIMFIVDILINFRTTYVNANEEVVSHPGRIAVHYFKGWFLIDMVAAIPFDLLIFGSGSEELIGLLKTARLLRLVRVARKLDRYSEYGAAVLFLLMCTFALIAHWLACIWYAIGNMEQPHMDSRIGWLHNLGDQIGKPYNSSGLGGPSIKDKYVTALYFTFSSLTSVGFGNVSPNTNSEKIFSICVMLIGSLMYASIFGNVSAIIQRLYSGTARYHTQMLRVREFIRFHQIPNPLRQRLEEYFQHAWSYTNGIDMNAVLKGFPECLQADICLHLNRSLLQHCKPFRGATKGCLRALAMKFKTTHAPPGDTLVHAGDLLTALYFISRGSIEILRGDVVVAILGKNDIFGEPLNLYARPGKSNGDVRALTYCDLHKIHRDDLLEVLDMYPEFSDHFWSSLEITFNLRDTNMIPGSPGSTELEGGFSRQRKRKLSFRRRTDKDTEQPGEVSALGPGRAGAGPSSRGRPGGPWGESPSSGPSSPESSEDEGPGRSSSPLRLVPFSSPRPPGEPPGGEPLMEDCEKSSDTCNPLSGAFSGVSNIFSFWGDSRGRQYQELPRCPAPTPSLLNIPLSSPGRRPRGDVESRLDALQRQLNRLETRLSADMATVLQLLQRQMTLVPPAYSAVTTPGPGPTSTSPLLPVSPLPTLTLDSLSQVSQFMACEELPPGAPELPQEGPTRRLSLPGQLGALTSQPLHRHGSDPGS

SMILES | EC50 [1] [nM] | Ki [2] [nM] | hepatic extraction ratio at 0.5 h [3] | Kp at 5 min [7] | Cmax [8] [nM] | Ki [9] [nM] | half-life [10] [min] | Kp at 1 h [11] | Vdss (Rattus norvegicus [13]) [L/kg] | Activity [14] [%] | Activity [18] [%] | Activity [19] [%] | Activity [24] [%] | Papp A→B [26] [×10⁻⁶ cm/s] | half-life [28] [min] | CL/F [30] [mL/min/kg] | other results
O=C(N[C@@H]1C[C@H]2CCN(C2)C1)c1ccc2c(c1)OCCO2 | 430 | 29 | 0.74 |  |  |  |  |  |  |  |  |  |  |  |  |  | 
O=C(N[C@@H]1C[C@H]2CCN(C2)C1)c1cc2cccn2cn1 | 129 | 14 | 0.86 |  |  |  |  |  |  |  |  |  |  |  |  |  | 
O=C(N[C@H]1CN2CCC1CC2)c1ccc(Cl)cc1 [PNU-282987] | 128 |  | < 0.27 |  |  |  |  |  |  |  |  |  |  |  |  |  | 
O=C(N[C@@H]1C[C@H]2CCN(C2)C1)c1cc2ccoc2cn1 | 46 | 2.9 |  | 1.52 | 22000 | 350 | > 120 | 1.88 | 2.4 | 15 | < 1 | 16 | 25 | 21 | 48 | 72 | Activity (Rattus norvegicus [4]): Dose-dependent effect; minimal effective dose (Rattus norvegicus [4]; read-out: MED): 0.1 mg/kg; Activity (Rattus norvegicus [5]): Active; concentration (Brain [6]): 1200 nM; Ki [12]: 9 nM; concentration (Plasma [15]): 12 nM; concentration at 144 h [16]: 490 nM; inhibition at 20 µM (hERG (KCNH2)): 25%; concentration (Plasma [17]): 60 nM; concentration (Brain [20]): 47 nM; concentration (Plasma [21]): 1100 nM; concentration at 0.5 h [22]: 130 nM; bioavailability [23]: 40%; concentration at 144 h [25]: 350 nM; NOAEL [27]: 40 mg/kg; concentration (Brain [29]): 5.3 nM
O=C(N[C@H]1CN2CCC1CC2)c1cc2ccoc2cn1 [PHA-543613] |  | 9 |  | 1.5 | 3800 | 630 | > 120 | 1.5 | 1.8 | 33 | 13 | 16 | 23 | 34 | 36 | 33 | fraction unbound (Plasma [31]): 0.83; minimal effective dose (Rattus norvegicus [32]): 0.24 mg/kg

— ChEMBL document CHEMBL1145564, “Discovery of N-[(3R,5R)-1-azabicyclo[3.2.1]oct-3-yl]furo[2,3-c]pyridine-5-carboxamide as an agonist of the alpha7 nicotinic acetylcholine receptor: in vitro and in vivo activity” (Bioorg Med Chem Lett, 2008)
